Test results taken from PubChem BioAssay.
Calls of active or inactive are those of the source.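 The calls were made as follows, unless noted: active = fluorescence slope after compound addition differing from the mean of all tested samples at 99.7% confidence, mostly higher but some lower; inactive = the rest.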

Assays:
[1] = inhibitors of TNFa-induced NFkB p65 translocation, primary screen, imaging, HUVEC, MLSMR starter and 10KST1 sets (AID 438;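 active = inhibition above 20% together with a positive visual image hit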;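 also: compound added about 3h40 before a 20 min TNFalpha stimulation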;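 as to inhibition: signal is the nuclear over cytoplasmic p65 intensity ratio per well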); settings: HUVEC TNFa-induced p65 nuclear translocation; cell count: measured here: nuclei count (cytotoxicity indicator), at 2.08 µM; inhibition: at 2 µM, stronger effect = higher value, 0% TNFa-plus-vehicle, 100% no-TNFa wells
[2] = reduction of polyQ htt aggregates in cells – imaging, exon1htt(103Q)mCFP cells, high-content imaging, primary screen (AID 483;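 active = visual image review flags a hit and inhibition of aggregation exceeds 20%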;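 also: compound exposure lasted 3 days before fixation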;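 as to nuclei count: percent of the per-plate median nuclei count of sample wells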); settings: exon1htt(103Q)mCFP cell line, aggregate imaging, at 2 µM; inhibition of aggregation: stronger effect = higher value; nuclei count: measured here: cell count, toxicity
[3] = endothelial E-selectin expression blockers – imaging, HUVEC, immunofluorescence, MLSMR starter and 10KST1 sets, primary screen (AID 487;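 active = visually confirmed hit in the image check and inhibition above 20%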;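 as to inhibition: signal is fraction of cell area covered by stained E-selectin grains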;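 as to nuclei count: 100% = median nuclei count of all wells on the same plate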); settings: HUVEC TNFalpha-induced E-selectin immunofluorescence imaging, at 2 µM; inhibition: stronger effect = higher value; nuclei count: measured here: cell number, toxicity
[4] = target: Voltage-gated potassium channel subunit beta-2 (Rattus norvegicus) (UniProt P62483); assay: inhibitors of rat Kvbeta2 reductase activity – biochemical, NADPH fluorescence, primary screen (AID 622;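 active = fluorescence slope higher than the sample average by over 3 SD, cut at about -0.22 in these data, passing the limit was not always enough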;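 also: slope of raw intensity against log time taken from 70 to 1610 s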); settings: recombinant KvBeta, 4-cyanobenzaldehyde reduction, at 10 µM, stronger effect = higher value
Voltage-gated potassium channel subunit beta-2 (Rattus norvegicus), sequence (P62483 whole entry, looked up): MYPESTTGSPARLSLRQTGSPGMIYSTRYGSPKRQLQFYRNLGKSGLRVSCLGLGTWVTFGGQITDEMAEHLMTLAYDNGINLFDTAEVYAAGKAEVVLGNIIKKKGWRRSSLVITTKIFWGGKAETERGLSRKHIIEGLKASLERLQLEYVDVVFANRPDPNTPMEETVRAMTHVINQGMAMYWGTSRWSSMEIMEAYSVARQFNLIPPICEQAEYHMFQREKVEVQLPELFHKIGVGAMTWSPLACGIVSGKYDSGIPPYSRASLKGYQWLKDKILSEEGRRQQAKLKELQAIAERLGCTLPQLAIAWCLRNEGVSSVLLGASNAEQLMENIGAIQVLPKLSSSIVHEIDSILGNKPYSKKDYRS

[5] = target: Voltage-gated potassium channel subunit beta-2 (Rattus norvegicus) (UniProt P62483); assay: enhancers of rat Kvbeta2 NADPH turnover – biochemical, NADPH fluorescence, primary screen (AID 623;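 active = NADPH fluorescence slope more negative than the mean of all samples by about 3 SD, 99.7% confidence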;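 also: fluorescence intensity change per second fitted from 20 to 320 s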); settings: Recombinant KvBeta, NADPH fluorescence decrease slope, 10 min; at 10 µM; stronger effect = lower value
[6] = target: Muscarinic acetylcholine receptor M4 (Homo sapiens) (UniProt P08173); assay: M4-linked GIRK flux change, two-sided – cell-based, HEK293 M4/GIRK, thallium flux, BTC-AM, M4 allosteric agonist project, primary screen (AID 625); settings: at 10 µM, actives lie on both sides;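 also: thallium influx through GIRK channels coupled to M4 in HEK293 cells with BTC-AM dye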
Muscarinic acetylcholine receptor M4 (Homo sapiens), sequence (P08173 whole entry, looked up): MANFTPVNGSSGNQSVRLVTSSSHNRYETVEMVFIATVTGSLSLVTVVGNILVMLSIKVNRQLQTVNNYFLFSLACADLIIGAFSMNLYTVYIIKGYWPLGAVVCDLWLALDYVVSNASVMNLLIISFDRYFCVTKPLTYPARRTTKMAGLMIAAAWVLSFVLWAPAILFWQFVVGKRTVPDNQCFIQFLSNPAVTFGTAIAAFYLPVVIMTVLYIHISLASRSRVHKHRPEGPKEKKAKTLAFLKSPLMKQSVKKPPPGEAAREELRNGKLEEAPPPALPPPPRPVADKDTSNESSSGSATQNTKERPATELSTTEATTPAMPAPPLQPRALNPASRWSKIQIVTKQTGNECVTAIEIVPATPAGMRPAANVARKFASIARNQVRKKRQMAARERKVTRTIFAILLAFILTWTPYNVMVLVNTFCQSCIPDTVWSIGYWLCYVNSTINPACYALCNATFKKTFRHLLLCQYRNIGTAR
Method in brief: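 assay system = HEK293 cells with M4 receptor and GIRK channels | medium = pH 7.3 thallium assay buffer | doses = 10 µM final, single point | timing = cells overnight at 37 °C, BTC-AM loading 1 h, reads 2 min total | signal = BTC-AM fluorescence, 1 Hz kinetic reads | read-out = post-addition slope, 15–24 s, of baseline-normalized fluorescence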

[7] = blockers of RIG-like receptor reporter activation – cell-based, Sendai virus stimulus, luciferase, 10K MLSCN set, TLR/RLR signaling modifier project, primary screen (AID 602276;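 active = inhibition at or above 50% at 10 µM; inactive = inhibition below 50%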;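 also: firefly luciferase from ISG56 promoter only with Renilla not read in this screen; 0% = Sendai virus plus DMSO and 100% = medium plus DMSO without virus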); settings: HEK293 RL24 IRF3 luciferase reporter, at 10 µM, stronger effect = higher value
[8] = TLR3 IRF3 reporter activation blockers – cell-based, poly I:C stimulus, luciferase, 10K MLSCN set, primary screen (AID 602277;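 active = inhibition of the reporter signal at or above 50%; inactive = inhibition below 50%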); settings: HEK293-TLR3 RL24 IRF3 luciferase reporter, at 10 µM, stronger effect = higher value

| SMILES | cell count [1] | inhibition [1] | inhibition of aggregation [2] | nuclei count [2] | inhibition [3] | nuclei count [3] | fluorescence slope [4] | NADPH fluorescence slope [5] | fluorescence slope [6] | inhibition [7] | inhibition [8] |
| --- | --- | --- | --- | --- | --- | --- | --- | --- | --- | --- | --- |
| Cc1nc2ccccn2c1/C(O)=C1\C(=O)C(=O)N(CCN2CCOCC2)C1c1cccs1 (stereo not drawn) | 318 | 0.2% (inactive) | 0.3% (inactive) | 99.6% | -41.3% (inactive) | 116% | -0.301 (inactive) | -1.7e-05 (inactive) | 0.00659 (inactive) | -0.701% (inactive) | 7.4% (inactive) |
| CCCc1nn(CCc2ccccn2)c(N)c1CC | 613 | -9.1% (inactive) | 7.2% (inactive) | 105% | -43.2% (inactive) | 140% | -0.372 (inactive) | 5.8e-05 (inactive) | 0.00633 (inactive) | 14.8% (inactive) | 21.5% (inactive) |
| CCOC(=O)C1=C(C)Nc2ncnn2C1c1ccccc1F (stereo not drawn) | 469 | -5.9% (inactive) | -7.1% (inactive) | 81.7% | -49.3% (inactive) | 102% | -0.559 (inactive) | -1.9e-05 (inactive) | 0.00641 (inactive) | -5.35% (inactive) | -2.56% (inactive) |
| CCOc1ccccc1NC(=O)CSc1c(C)n[nH]c1C | 333 | -2% (inactive) | -21.4% (inactive) | 120% | -17.1% (inactive) | 113% | -0.548 (inactive) | -1.7e-05 (inactive) | 0.00526 (inactive) | 1.91% (inactive) | 15.3% (inactive) |
| CCN1C(=O)/C(=C/N2CCc3ccccc32)SC1=S | 382 | 1.8% (inactive) | -22.3% (inactive) | 117% | -1.2% (inactive) | 100% | -0.403 (inactive) | -2.8e-05 (inactive) | 0.00654 (inactive) | -26.3% (inactive) | -99.1% (inactive) |
| Clc1ccc(SCCCCn2ccnc2)cc1 | 289 | -10.4% (inactive) | 0.8% (inactive) | 101% | -114% (inactive) | 115% | -0.306 (inactive) | -1.2e-05 (inactive) | 0.00775 (inactive) | -17.8% (inactive) | -10.6% (inactive) |
| COc1ccc(OC)c(NC(=O)c2cn(C)c(=O)c3cc(OC)c(OC)cc23)c1 | 782 | -20.3% (inactive) | 1.3% (inactive) | 97.7% | 10.9% (inactive) | 119% | -0.307 (inactive) | -1.5e-05 (inactive) | 0.00686 (inactive) | -16.7% (inactive) | -26.6% (inactive) |
| O=c1c2c3c(sc2nc2sc(C4CC4)nn12)CCCC3 | 428 | -8.3% (inactive) | 19.5% (inactive) | 80.2% | 34.4% (inactive) | 67.7% | -0.602 (inactive) | 3.7e-05 (inactive) | 0.00546 (inactive) | -18.7% (inactive) | -51.7% (inactive) |
| Cc1cc(NC(=O)CN2CCC(O)(c3cccc(F)c3)CC2)no1 | 584 | -53.1% (inactive) | 0.2% (inactive) | 103% | -107% (inactive) | 117% | -0.283 (inactive) | -1.6e-05 (inactive) | 0.00664 (inactive) | -0.229% (inactive) | 20.2% (inactive) |
| COC(=O)c1sc(S(=O)(=O)Nc2ccc3cn[nH]c3c2)c(C(=O)OC)c1C | 392 | 1% (inactive) | 23.4% (inactive) | 80% | -83.8% (inactive) | 100% | -0.533 (inactive) | 5.3e-06 (inactive) | 0.0043 (inactive) | 13.4% (inactive) | 31.2% (inactive) |
| CCCCCCn1c(SCCCC)nc2c1c(=O)[nH]c(=O)n2C | 384 | -8% (inactive) | -12.5% (inactive) | 101% | -10.4% (inactive) | 104% | -0.543 (inactive) | -3.9e-05 (inactive) | 0.00572 (inactive) | 0.691% (inactive) | 10.6% (inactive) |
| COC(=O)c1c(NC(=O)c2ccc(S(=O)(=O)N3CCOCC3)cc2)sc2c1CCN(C)C2 | 296 | -9.1% (inactive) | 3% (inactive) | 117% | -25.5% (inactive) | 114% | -0.483 (inactive) | -5.3e-05 (inactive) | 0.0054 (inactive) | -9.85% (inactive) | 15.9% (inactive) |
| CC(C)(C)n1nnnc1C(c1cccc(C#N)c1)N1CCC(Cc2ccccc2)CC1 (stereo not drawn) | 613 | -13.9% (inactive) | 30.1% (inactive) | 81.1% | -8% (inactive) | 128% | -0.571 (inactive) | -3.4e-05 (inactive) | 0.00477 (inactive) | 25.2% (inactive) | 36.8% (inactive) |
